Compound activity from PubChem.
TRPC6 activator = activates the mouse TRPC6 cation channel. Q61143. HEK293-TRPC6 membrane potential dye fluorescence; stronger effect = higher value. B-score at 10 µM. actives 0.13% (n = 310,000). AID 2550;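 active means B-score of the integrated fluorescence ratio above library mean plus 3 SD, and starting fluorescence ratio within library mean plus 5 SD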;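 further: higher score means more depolarization so channel activation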
Platelet DG rel = platelet dense granule release activity. inhibition, %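 (compounds screened at 7.5 µM in platelet-rich plasma)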. human platelet-rich plasma, SFLLRN dense granule ATP release, luminescence. actives 0.22% (n = 300,000). AID 1663;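 active means mean replicate score, as percent of positive control, at or above 50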
TRPC4 act = TRPC4 (mouse) channel activation | Q9QUQ5 | HEK293 TRPC4beta/mu-opioid, Fluo4 calcium fluorescence; stronger effect = higher value | B-score at 10 µM | actives 0.49% (n = 310,000);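 active means B-score above 5 SD of library B-scores, and initial fluorescence ratio not above library mean plus 5 SD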;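 further: positive B-score marks a calcium rise read as TRPC4 activation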
Target sequence (Q9QUQ5 whole entry, looked up): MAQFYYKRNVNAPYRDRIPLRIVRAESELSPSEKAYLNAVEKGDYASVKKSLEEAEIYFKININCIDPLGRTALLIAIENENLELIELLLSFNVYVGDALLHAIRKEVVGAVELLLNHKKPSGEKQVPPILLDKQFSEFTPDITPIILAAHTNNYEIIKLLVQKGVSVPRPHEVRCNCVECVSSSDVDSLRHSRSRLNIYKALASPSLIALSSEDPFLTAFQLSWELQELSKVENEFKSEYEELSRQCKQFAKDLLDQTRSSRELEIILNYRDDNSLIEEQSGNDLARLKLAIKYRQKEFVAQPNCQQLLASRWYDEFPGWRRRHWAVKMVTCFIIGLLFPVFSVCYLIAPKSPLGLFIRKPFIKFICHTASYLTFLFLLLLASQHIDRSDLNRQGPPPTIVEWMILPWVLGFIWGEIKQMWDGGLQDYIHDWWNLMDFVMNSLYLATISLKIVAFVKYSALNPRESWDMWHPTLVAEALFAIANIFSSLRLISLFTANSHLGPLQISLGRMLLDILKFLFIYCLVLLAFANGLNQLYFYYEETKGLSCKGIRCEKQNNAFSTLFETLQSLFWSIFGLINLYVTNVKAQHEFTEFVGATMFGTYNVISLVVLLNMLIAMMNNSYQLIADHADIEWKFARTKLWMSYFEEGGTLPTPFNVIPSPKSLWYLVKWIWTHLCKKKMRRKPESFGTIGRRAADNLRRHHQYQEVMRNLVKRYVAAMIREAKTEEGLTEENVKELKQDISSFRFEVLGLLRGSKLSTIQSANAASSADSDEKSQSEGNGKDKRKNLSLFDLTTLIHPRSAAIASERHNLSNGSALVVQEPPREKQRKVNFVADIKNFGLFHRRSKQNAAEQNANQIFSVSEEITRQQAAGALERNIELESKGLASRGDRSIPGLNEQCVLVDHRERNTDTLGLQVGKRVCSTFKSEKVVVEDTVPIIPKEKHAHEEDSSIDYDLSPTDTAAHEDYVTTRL
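system = HEK293 cells stably co-expressing mouse TRPC4beta and mu-opioid receptor | schedule = Fluo4 dye loading 45 min at room temperature, 110 s recording | measure = B-scored integrated calcium fluorescence ratio | signal = Fluo4 calcium-sensitive dye fluorescence, kinetic, 1 Hz baseline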
TRPC4 PAM = TRPC4 (mouse) allosteric potentiation | Q9QUQ5 | B-score at 10 µM | actives 0.42% (n = 310,000) | AID 2227 | HEK293 TRPC4beta/mu-opioid, DAMGO EC20, Fluo-4 Ca2+ flux; stronger effect = higher value;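 active means B-score of calcium response area above 5 SD of library B-scores, with initial fluorescence ratio within 5 SD of library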;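 further: B-score of integrated fluorescence ratio over time as area under calcium response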
TRPC4 inh = blocks the mouse TRPC4 cation channel. B-score at 10 µM. actives 0.39% (n = 300,000). Q9QUQ5. AID 2247. HEK293 TRPC4beta/mu-opioid, DAMGO-evoked Fluo4 calcium flux; stronger effect = lower value;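 active means B-score over 3 SD under the library average, no early fluorescence shift, positive overall ratio signal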
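System: stable TRPC4beta/mu-opioid receptor HEK293 cells; Dosing: single-point compound dosing; Measured by: Fluo4 Ca2+ flux fluorescence; Read-out basis: per-well B score of integrated baseline-normalized Fluo4 ratio.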
TRPC6 inhibitor = blocks the mouse TRPC6 cation channel | Q61143 | HEK293-TRPC6, membrane potential dye, ACh-evoked depolarization; stronger effect = lower value | B-score at 10 µM | actives 1.1% (n = 310,000) | AID 2553;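 active means B-score under library mean minus 3 SD, initial fluorescence not abnormally high, positive integrated signal ratio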;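 further: B-score derived from integrated fluorescence ratio over the kinetic read; more negative B-score means stronger inhibition of depolarization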
An asterisk follows results filed as active; i = inactive. An excerpt weighted towards active compounds, which were near 2.5% of everything screened.

SMILES	TRPC6 activator	Platelet DG rel	TRPC4 act	TRPC4 PAM	TRPC4 inh	TRPC6 inhibitor
COC(=O)Nc1cc(C)nc2ccccc12	i	-7	i	i	i	i
Cc1ccc(N(C)C(=O)c2cc(S(=O)(=O)N3CCc4ccccc43)cn2C)cc1	i	10	i	i	i	i
Cc1ccc(Oc2ccc(OCC(=O)NC3CCS(=O)(=O)C3)cc2)cc1 (configuration not stated)	i	-7	i	i	i	i
COc1ccc(CC(NC(=O)c2ccccc2)C(=O)NCC(=O)O)cc1 (configuration not stated)	i	15	i	i	i	i
O=C(COc1ccc(Br)cc1Cl)c1ccc[nH]1	i	-1	i	i	-6*	i
Cc1cc(-c2ccc(C)c(S(=O)(=O)N3CCN(C(=O)c4ccco4)CC3)c2)on1	i	-11	i	45*	i	i
OCC1OC(n2cnc3c(NC4CCCC4)ncnc32)C(O)C1O (configuration not stated)	i	82*	i	i	i	i
O=C(NNC(=S)NC(=O)c1ccccc1[N+](=O)[O-])c1ccc(Cl)cc1Cl	i	0	49*	i	i	i
COc1ccc(CNC(=O)Cn2nnc(-c3ccc(NC(=O)C4CCCCC4)cc3)n2)cc1	i	-7	i	i	i	i
CC1(C)C(=O)Nc2ccccc2N1C(=O)COC(=O)C1CCCCC1	i	-22	i	10*	i	i
Cc1[nH]n2c(=O)c3c(nc2c1-c1ccccc1)CCC3	i	-15	i	i	-6*	i
CN1CCN(c2ccc(S(=O)(=O)N3CCCCC3)cc2NC(=O)c2ccc(C#N)cc2)CC1	i	-22	i	11*	i	i
CCCCN(C)CCNC(=O)c1cc2c(-c3cccc(OC)c3)nn(C)c2s1	i	3	i	25*	i	i
CCCCN(C)CCCNC(=O)c1cn(CC)c2ccc(S(=O)(=O)N3CCOCC3)cc2c1=O	i	6	i	i	i	i
O=C(NCCc1ccccc1)C1CCC(CNS(=O)(=O)c2ccc(F)cc2)CC1 (configuration not stated)	i	-8	i	i	i	i
Cc1ccc2cc(C3C(C#N)=C(N)Oc4c3ccc3cccnc43)c(=O)[nH]c2c1 (configuration not stated)	i	-13	i	i	i	i
O=C(CCSc1nc(-c2ccco2)cc(C(F)(F)F)n1)N1CCCc2ccccc21	i	4	i	i	i	i
CC1(C)CC(=O)C=C(NCCc2c[nH]c3ccccc23)C1	i	-9	i	i	i	i
COc1ccc(C2C(C(C)=O)=C(O)C(=O)N2c2ccccn2)cc1 (configuration not stated)	i	-5	i	i	i	i
CC(=O)c1ccc(C(=O)N(CCN(C)C)c2nc3c(Cl)cccc3s2)cc1	i	-2	i	i	i	i
O=C(CN1CCN(Cc2ccccc2Cl)CC1)N=Nc1c(O)[nH]c2ccccc12	i	4	i	i	-6*	i
O=C(O)c1ccc2c(=O)n3c(nc2c1)/C(=C/c1ccc(Cl)c(Cl)c1)CC3	i	1	i	i	i	i
C/C(=N\NC(=O)c1nnn(-c2nonc2N)c1CSc1ccc(Cl)cc1)c1ccco1	i	1	i	i	i	i
NC1=NC[C@H](Cc2ccc(O)cc2)N1CC1CCCCC1	i	-4	76*	i	i	i
CC(=O)O[C@]1(C(C)=O)CC[C@H]2[C@@H]3C[C@H](C)C4=CC(=O)CC[C@]4(C)[C@H]3CC[C@@]21C	i	-4	i	i	i	i
SMILES	TRPC6 activator	Platelet DG rel	TRPC4 act	TRPC4 PAM	TRPC4 inh	TRPC6 inhibitor
CCCCNC(=O)CCC(=O)Nc1ccc2nc(N3CCOCC3)cc(C)c2c1	i	-3	i	i	i	i
Cc1nc(NCCc2cnc[nH]2)c2oc3ccccc3c2n1	i	-5	82*	i	i	i
CCOc1ccccc1NC=C1C(=O)OC2(CCCCC2)OC1=O	i	7	i	i	i	i
CCOC(=O)C1(Cc2ccccc2)CCN(Cc2csc(C(C)=O)c2)CC1	i	6	i	i	i	i
CC(=O)Nc1ccc(C2(c3ccc(NC(C)=O)cc3)C(=O)Nc3ccccc32)cc1	i	6	58*	i	-7*	i
CN(C)c1ccc(/C=N/NC(=O)c2ccnn2C)cc1	i	73*	i	i	i	i
COc1ccc([N+](=O)[O-])cc1NCc1ccco1	i	2	i	i	-6*	i
O=c1c(C=NCCN2CCNCC2)c(-c2ccccc2)[nH]n1-c1ccc([N+](=O)[O-])cc1	i	15	i	i	i	-6.6*
CCOc1ccc(CN2CCN(c3cc(C)nc4c5c(C)cc(C)nc5nn34)CC2)cc1	i	1	50*	i	i	i
CCc1ccc2nc3n[nH]c(N)c3cc2c1	i	5	68*	i	i	i
Cc1ccccc1NC(=S)N1CCCN(Cc2ccc(F)cc2)C1	i	0	i	i	i	i
O=C(C1CC(=O)N(c2ccccc2)C1)N1CCN(c2ccc(F)cc2)CC1 (configuration not stated)	i	-4	i	i	i	i
O=C(COC(=O)c1ccccc1SCC(=O)N1CCCC1)Nc1ccccc1C(F)(F)F	i	-3	i	i	i	i
CN(C)CCNC(=O)c1sc2cccc(F)c2c1Cl	i	5	i	11*	i	i
